Key:
[1] = Lipophilicity (HPLC); format: physicochemical
L1210 = experiment: Nanomolar concentration required to reduce the growth of L1210 cells in culture to 50% of control values after 70 h (in vitro); format: functional, cell-based; conditions: Mus musculus, L1210, 70 h
Summary of the method: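 L1210 cells were grown in culture with drug for 70 h. IC50 is the drug concentration (nM) reducing growth to 50% of control values.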

P388 [2] = experiment: Optimal dose in mg/kg administered intraperitoneally on days 1,5 and 9 required to inhibit the growth of P388 leukemia cells was determined (in vivo); format: functional, Mus musculus
Summary of the method: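 Mice were inoculated ip with 10^6 P388 cells. Drug was given ip as a solution in 0.1 mL 30% v/v EtOH/water on days 1, 5 and 9. The optimal dose (mg/kg per day) is the one giving maximal increase in life span; survivors were scored at 50 days, in groups of six.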

[3] = (§1) Average increase in life span of treated animals over control groups of tumor-bearing untreated animals when given at optimal dose (in vivo); format: functional, Mus musculus
Summary of the method: (§2)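 Mice inoculated ip with 10^6 P388 cells (drug ip on days 1, 5, 9) or iv with 10^6 Lewis lung cells (drug ip on days 5, 9, 13). Drug given as a solution in 0.1 mL 30% v/v EtOH/water, in mg/kg per day. Value is the average life-span increase versus untreated tumor-bearing controls at the optimal dose. Significance thresholds: ILS >20% (P388), >40% (LL). Groups of six.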

P388 [4] = experiment: as §1; format: functional, Mus musculus; summary of the method: as §2
[5] = (§3) Optimal dose required after intraperitoneal administration on days 5,9 and 13 to inhibit the growth of lewis lung carcinoma (LL) cells was determined (in vivo); format: functional, Mus musculus
Summary of the method: (§4)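 Mice were inoculated iv with 10^6 Lewis lung cells. Drug was given ip in 0.1 mL 30% v/v EtOH/water on days 5, 9 and 13. The optimal dose (mg/kg per day) is the one giving maximal increase in life span; survivors were scored at 60 days, in groups of six.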

[6] = test system: Lewis lung carcinoma cell line; experiment: Average increase in life span of treated animals over control groups of tumor-bearing untreated animals when given at optimal dose;NA means no significant activity (in vivo); format: functional, organism-based; conditions: Mus musculus
Summary of the method: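 Mice received drug ip as a solution in 0.1 mL 30% v/v EtOH/water at the optimal dose. For P388, 10^6 cells were inoculated ip and drug given on days 1, 5 and 9. For LL, 10^6 cells were inoculated iv and drug given on days 5, 9 and 13. ILS is the mean life-span increase over untreated tumor-bearing controls, significant above 20% (P388) or 40% (LL). Groups were of six. NA means no significant activity up to acutely toxic doses.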

[7] = test system: Lewis lung carcinoma cell line; experiment: as §3; format: functional, Mus musculus; summary of the method: as §4

Row | Structure (SMILES) | Rm [1] | IC50 (L1210) [nM] | OD (P388 [2]) [mg/kg/day] | ILS max [3] | ILS max (P388 [4]) | OD [5] [mg/kg/day] | ILS max [6] | OD [7] [mg/kg/day]
1 | CN(C)CCNC(=O)c1cccc2c1nc1ccccc1[n+]2[O-] | -0.58 | 3000 | 150 | 51 | 81 | 150 | – | –
2 | CN(C)CCCCNC(=O)c1cccc2nc3ccccc3nc12 | -0.11 | 1170 | 150 | – | 49 | – | Not significant | 225

From ChEMBL document CHEMBL1123882, “Potential antitumor agents. 51. Synthesis and antitumor activity of substituted phenazine-1-carboxamides” (J Med Chem, 1987)
